Assay results published in article PMC9082043 (RSC Advances, 2018).
Where two headings read alike, the source gives them in different places.

Assays:
[1] = tested on: HepG2 xenograft; test: In vivo antitumor activity, HepG2 xenograft model; set-up: species or system SPF BALB/c nude mice
Summary of the method: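 HepG2 xenografts in SPF BALB/c nude mice, randomised into vehicle, low-dose (10 mg kg−1), high-dose (20 mg kg−1) and paclitaxel (5 mg kg−1) groups. All were injected in 5% DMSO/saline (v/v). Tumours were measured twice weekly in two dimensions to give volume, mean ± SD, n = 6. The relative tumour increment rate (T/C, %) was taken at day 41.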

[2] = tested on: BEL-7404 (human liver cancer cells); test: MTT antiproliferative assay, BEL-7404; assay type: cell-based; conditions: read-out: IC50 BEL-7404, 48 h, mean ± SD of three experiments
Summary of the method: (§1)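 MTT assay on HepG2, SK-OV-3, NCI-H460, BEL-7404 and normal HL-7702 cells, with 5-fluorouracil and cisplatin run alongside as positive controls.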

[3] = tested on: HepG2 (human liver cancer cells); test: MTT antiproliferative assay, HepG2; assay type: cell-based; conditions: read-out: IC50 HepG2
Summary of the method: as §1

[4] = tested on: SK-OV-3 (human ovarian cancer cells); test: MTT antiproliferative assay, SK-OV-3; assay type: cell-based; conditions: read-out: IC50 SKOV-3
Summary of the method: as §1

[5] = tested on: NCI-H460 (human large cell lung cancer cells); test: MTT antiproliferative assay, NCI-H460; assay type: cell-based; conditions: read-out: IC50 NCI-H460
Summary of the method: as §1

[6] = tested on: HL-7702 (human liver normal cells); test: MTT cytotoxicity assay, HL-7702 normal cells; assay type: cell-based; conditions: L02, 48 h, read-out: IC50 HL-7702
Summary of the method: as §1

[7] = MTT, 48 h, mean ± SD of three experiments

In the case of CC(=O)O[C@H]1C(=O)[C@@]2(C)[C@H]([C@H](OC(=O)c3ccccc3)[C@]3(O)C[C@H](OC(=O)[C@H](O)[C@@H](NC(=O)c4ccccc4)c4ccccc4)C(C)=C1C3(C)C)[C@]1(OC(C)=O)CO[C@@H]1C[C@@H]2O [Paclitaxel, paclitaxel], the “T/C value (relative tumor increment rate)” value ([1]; 5 mg kg^−1 dose) is reported as 19.0% and the “effect on tumour volume in mice” value ([1]; 3a1 10 and 20 mg kg^−1, paclitaxel 5 mg kg^−1, compared with control) is reported as “significantly inhibited the increase in the tumour volume”.

Work on N.N.[Cl][Pt][Cl] [Cisplatin, cisplatin] yielded an IC50 [2] of 14.7 ± 0.66 µM, an IC50 [3, 7] of 10.1 ± 0.71 µM and an IC50 [4, 7] of 15.6 ± 1.7 µM. The IC50 [5, 7] was 20.4 ± 0.5 µM.

O=c1[nH]cc(F)c(=O)[nH]1 [5-FU, 5-fluorouracil] was tested, and the IC50 ([3]; Homo sapiens, HepG2, 48 h) was 32 ± 0.56 µM, the IC50 ([4]; Homo sapiens, SK-OV-3, 48 h) was 26.3 ± 0.57 µM and the IC50 ([5]; Homo sapiens, NCI-H460, 48 h) was 45.4 ± 0.94 µM. For the same compound, the IC50 [6] was 58.7 ± 2.31 µM.
